Results on six molecules are retold here after PMC2225610 (The Journal of General Physiology, 1999).

“Also recorded” adds a separate entry of the source. Read-outs that look alike come from different tables or passages of the source.

For assay [1], the target named is T1, type 1 InsP3 receptor (cerebellar membranes) (Canis lupus familiaris, UniProt A0A8I3NKB2). The conditions noted are these: ref Kaftan et al., 1997; cited from earlier work.
Assay [2] concerns the target T1, type 1 InsP3 receptor (cerebellar membranes). Nature of the assay: InsP3 binding to cerebellar microsomes. Further details: species or system canine. The essentials: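 Canine cerebellar microsomes prepared with protease inhibitors. Membranes added, incubated 8 min at 0° or 22°C, then pelleted at 40,000 g for 10 min for scintillation counting. Nonspecific binding measured with 40–160 μM unlabeled InsP3. Two-site Scatchard fit; 3–5 repeats, separate preparations.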

In assay [3] the target is T2, type 1 InsP3-gated Ca channel (Canis lupus familiaris, UniProt A0A8I3NKB2). The conditions noted are these: cited from earlier work.
Assay [4] has as its target T2, type 1 InsP3-gated Ca channel. The assay can be described thus: InsP3-gated channel activity in planar lipid bilayer. The format is biochemical, canine. The essentials:
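Canine cerebellar microsomes fused into PE:PS (3:1) bilayers in decane. Cytosolic side: 500 μM Na-ATP, 500 μM EGTA, 110 mM Tris, 250 mM HEPES, pH 7.35, with CaCl2 to set free Ca, verified by BTC fluorescence. Luminal side: 53 mM Ba(OH)2 as carrier, 250 mM HEPES. InsP3 added to start activity. Held at 0 mV; filtered 1 kHz, digitized 5 kHz; open-time histograms compiled.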

Assay [5] concerns the target InsP3-gated Ca channel tetrameric complex. The assay can be described thus: Mathematical model of the tetrameric InsP3-gated channel complex. The conditions noted are these: read-out: Model dissociation constant, InsP3 low affinity site (J); 22°C. The essentials: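 Tetramer model: each subunit has a medium-affinity InsP3 site, a low-affinity InsP3 site and a Ca site, giving 125 states. Assumes mass-action binding, diffusion-limited on-rates and identical subunits, solved at equilibrium. Low-affinity occupancy defines the active state, with open/closed transitions. Unknown parameters found by quasi-Newton iterative fitting to single-channel open probability and Ca-dependent binding data at 22°C; open-time histograms add constraints.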

Assay [6] relates to cerebellar Purkinje cells. The settings on record: flash photolysis; ref Khodakhah and Ogden, 1995; cited from earlier work.
For assay [7], the system named is intracellular Ca. The conditions noted are these: 100 μM; ref Wakui et al., 1989; Petersen et al., 1991; cited from earlier work.

T1 sequence (A0A8I3NKB2 1-2757): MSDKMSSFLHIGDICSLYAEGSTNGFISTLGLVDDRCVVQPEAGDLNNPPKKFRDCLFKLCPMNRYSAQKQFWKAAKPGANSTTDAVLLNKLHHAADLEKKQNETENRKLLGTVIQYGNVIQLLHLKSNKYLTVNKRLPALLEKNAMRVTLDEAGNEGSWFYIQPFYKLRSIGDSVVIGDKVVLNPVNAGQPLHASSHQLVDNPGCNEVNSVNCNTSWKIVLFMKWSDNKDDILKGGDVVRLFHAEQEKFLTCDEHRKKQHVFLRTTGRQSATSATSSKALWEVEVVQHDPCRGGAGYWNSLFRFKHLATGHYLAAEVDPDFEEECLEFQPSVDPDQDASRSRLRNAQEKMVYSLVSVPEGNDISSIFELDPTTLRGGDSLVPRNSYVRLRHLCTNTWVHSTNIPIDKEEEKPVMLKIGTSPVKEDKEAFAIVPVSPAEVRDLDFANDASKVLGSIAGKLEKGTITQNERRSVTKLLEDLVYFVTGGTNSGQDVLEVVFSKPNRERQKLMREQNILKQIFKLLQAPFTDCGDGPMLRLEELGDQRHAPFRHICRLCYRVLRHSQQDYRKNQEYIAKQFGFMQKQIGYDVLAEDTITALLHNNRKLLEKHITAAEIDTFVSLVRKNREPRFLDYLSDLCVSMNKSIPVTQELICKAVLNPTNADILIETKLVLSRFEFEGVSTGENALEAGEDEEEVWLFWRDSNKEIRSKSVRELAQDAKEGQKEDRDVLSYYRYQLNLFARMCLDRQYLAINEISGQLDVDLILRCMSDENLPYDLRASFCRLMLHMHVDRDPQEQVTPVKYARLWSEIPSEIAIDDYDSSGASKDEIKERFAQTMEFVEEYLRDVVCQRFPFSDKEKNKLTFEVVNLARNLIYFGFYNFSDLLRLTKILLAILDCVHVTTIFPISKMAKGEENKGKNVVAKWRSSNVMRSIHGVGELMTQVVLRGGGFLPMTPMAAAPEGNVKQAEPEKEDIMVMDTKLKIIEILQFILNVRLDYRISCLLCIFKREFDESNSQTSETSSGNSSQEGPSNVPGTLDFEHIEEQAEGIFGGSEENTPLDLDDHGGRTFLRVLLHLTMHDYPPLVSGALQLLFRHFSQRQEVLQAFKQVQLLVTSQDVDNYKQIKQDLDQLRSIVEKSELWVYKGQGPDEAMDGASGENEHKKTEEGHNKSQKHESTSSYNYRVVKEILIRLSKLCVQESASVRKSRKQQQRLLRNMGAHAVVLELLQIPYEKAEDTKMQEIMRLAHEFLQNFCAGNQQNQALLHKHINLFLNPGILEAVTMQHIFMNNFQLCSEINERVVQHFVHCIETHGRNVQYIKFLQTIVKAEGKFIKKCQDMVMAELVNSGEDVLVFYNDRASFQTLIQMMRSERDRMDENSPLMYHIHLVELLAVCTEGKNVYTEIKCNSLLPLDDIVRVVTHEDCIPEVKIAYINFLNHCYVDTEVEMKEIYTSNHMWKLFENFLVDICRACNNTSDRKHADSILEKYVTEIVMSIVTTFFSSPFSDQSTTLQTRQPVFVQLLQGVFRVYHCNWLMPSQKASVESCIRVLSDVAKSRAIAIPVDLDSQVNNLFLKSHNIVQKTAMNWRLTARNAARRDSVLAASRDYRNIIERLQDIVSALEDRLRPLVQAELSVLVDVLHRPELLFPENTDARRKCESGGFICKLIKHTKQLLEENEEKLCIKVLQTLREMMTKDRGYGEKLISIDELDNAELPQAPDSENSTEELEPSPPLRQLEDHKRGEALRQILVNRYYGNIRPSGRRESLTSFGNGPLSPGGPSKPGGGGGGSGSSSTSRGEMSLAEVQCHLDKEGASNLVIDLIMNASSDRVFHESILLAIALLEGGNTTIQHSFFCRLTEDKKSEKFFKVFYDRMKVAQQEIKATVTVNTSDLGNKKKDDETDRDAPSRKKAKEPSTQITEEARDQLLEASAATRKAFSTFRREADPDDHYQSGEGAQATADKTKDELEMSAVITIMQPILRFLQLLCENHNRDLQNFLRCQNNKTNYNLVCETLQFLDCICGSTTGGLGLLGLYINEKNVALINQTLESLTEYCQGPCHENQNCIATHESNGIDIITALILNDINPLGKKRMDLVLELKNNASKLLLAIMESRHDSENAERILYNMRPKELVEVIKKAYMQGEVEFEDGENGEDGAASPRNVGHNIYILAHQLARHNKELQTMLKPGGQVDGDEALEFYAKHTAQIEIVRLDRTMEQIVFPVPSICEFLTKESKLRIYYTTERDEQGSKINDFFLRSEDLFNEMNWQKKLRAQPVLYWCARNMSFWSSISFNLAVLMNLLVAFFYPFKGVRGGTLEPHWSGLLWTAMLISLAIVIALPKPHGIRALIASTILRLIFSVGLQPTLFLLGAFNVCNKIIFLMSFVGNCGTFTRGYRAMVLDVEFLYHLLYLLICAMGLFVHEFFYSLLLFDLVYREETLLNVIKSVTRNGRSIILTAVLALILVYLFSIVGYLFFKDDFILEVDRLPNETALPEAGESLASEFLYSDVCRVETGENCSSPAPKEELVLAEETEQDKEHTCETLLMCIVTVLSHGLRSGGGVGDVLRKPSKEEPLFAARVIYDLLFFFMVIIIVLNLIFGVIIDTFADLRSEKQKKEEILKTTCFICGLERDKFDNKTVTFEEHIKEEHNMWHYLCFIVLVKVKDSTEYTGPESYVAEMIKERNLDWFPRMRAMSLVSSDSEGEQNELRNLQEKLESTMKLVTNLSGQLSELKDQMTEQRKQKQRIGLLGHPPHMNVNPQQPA

Consider `O=P(O)(O)OC1[C@H](O)[C@H](OP(=O)(O)O)C(OP(=O)(O)O)[C@H](OP(=O)(O)O)[C@H]1O` (stereo partly shown) [1,3,4,5-InsP4], for which, in assay [1], the “Specificity of low affinity site for 1,4,5-InsP3 versus 1,3,4,5-InsP4” value is “low level of specificity”.
Regarding `[Ca+2]` [Ca, calcium], the “Effect of Ca on maximal number of InsP3 binding sites” value in assay [2] (0° and 22°C) is “did not influence the maximal number of binding sites; also recorded: no evidence for an effect”. Further, the “Hill coefficient of Ca-dependent inhibition of InsP3 binding” value in assay [2] (0°C) was 1.5; in assay [2] (22°C), 2.8. Besides, the “Ca-dependent increase in Kd of InsP3 binding” value in assay [2] (0°C, Ca 0.0004 to 10 μM, medium affinity site) is ~3.5 fold. Further, in assay [2] (0°C, Ca increased from 0 to 100 μM, 10 nM InsP3), the “Decrease of InsP3 binding by Ca” value came out at 66%. Further, the “Reduction of InsP3 binding by Ca” value in assay [2] (22°C, 170 nM InsP3, Ca 0.1 to 10 μM) stood at 55%. In assay [3] (5 μM Ca, 2 μM InsP3, ref Bezprozvanny et al., 1991), the “Inhibition of channel activity by Ca” value was “near complete inhibition”.
On to `O=C(O)CN(CCOCCOCCN(CC(=O)O)CC(=O)O)CC(=O)O` [EGTA], for which, in assay [2] (EGTA added after Ca), the “Reversal of Ca-dependent inhibition of InsP3 binding by Ca chelation” value was “fully reversible; also recorded: completely reversed; also recorded: completely reversible”.
`O=P(O)(O)O[C@@H]1[C@H](O)[C@H](O)[C@@H](OP(=O)(O)O)[C@H](OP(=O)(O)O)[C@H]1O` [InsP3, inositol 1,4,5-trisphosphate]: the “Q10 of temperature-dependent change in InsP3 binding affinity” value in assay [2] (0° vs 22°C, cerebellar membranes) was 2.3. Moreover, the “Difference between medium and low affinity site dissociation constants” value in assay [2] (22°C (0.3 vs ∼10 μM)) was determined as 30 ×. In assay [2] (37°C (1 vs. 10 μM), predicted), the “Difference in dissociation constants between medium and low affinity sites” value is 10 fold. Moreover, the Kd in assay [2] (read-out: Kd for InsP3 binding at high Ca, 22°C, 50 μM free Ca) was determined as 1780 nM; in assay [2] (read-out: Kd of InsP3 binding, medium affinity site, 22°C) it was 312 nM; in assay [5] it was 10000 nM. Besides, the “Channel open time constant, fast component” value in assay [4] (0.01 μM Ca, 2 μM InsP3) worked out at 1.8 ms; in assay [4] (0.1 μM Ca), 0.6 ms. Further, the “Channel open time constant, slow component” value was 9.3 ms in assay [4] (0.01 μM Ca, 2 μM InsP3) and 4.7 ms in assay [4] (0.1 μM Ca). For the same molecule, in assay [3] (180 μM InsP3, ref Kaftan et al., 1997), the “Effect of high InsP3 on Ca-dependent inhibition of channel activity” value is listed as “overcame the Ca-dependent inhibition of channel activity”. Besides, the “Hill coefficient from single channel activity determinations” value in assay [3] (ref Watras et al., 1991) is recorded as 1.0. In addition, in assay [6], the “Intracellular InsP3 needed to induce Ca release” value is given as “at least 9 μM”. For the same molecule, the “Effect on intracellular Ca” value in assay [7] is given as “sustained elevation of intracellular Ca”.
As for `O=P(O)(S)O[C@@H]1[C@@H](O)[C@H](OP(O)(O)=S)[C@@H](OP(O)(O)=S)[C@H](O)[C@@H]1O` (stereo partly shown) [InsPS3], the “Effect on intracellular Ca” value in assay [7] was “sustained elevation of intracellular Ca”.
Take `[Ba+2]` [barium]: the “Effect on Ca-dependent inhibition of InsP3 binding” value in assay [2] (100 μM free barium, data not shown) is recorded as “did not alter”.
